Screening data deposited in PubChem by several laboratories.
FAS-TE inh = FAS thioesterase domain inhibitors, primary screen, biochemical, fluorescence intensity, uHTS. recombinant FAS-TE, OMFH fluorogenic substrate, fluorescence endpoint. hit rate 0.67% among 360,000. AID 602261, 2012. inhibition, % at 15 µM. Fatty acid synthase (Homo sapiens), P49327;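 active = compounds whose normalised, plate-corrected inhibition of enzyme fluorescence in the single-dose primary screen is 50% or more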;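 also: 0% = DMSO with enzyme and 100% = substrate without enzyme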
M18AAP inhibitor = PfM18AAP inhibitors, malaria aminopeptidase, primary screen, biochemical, QFRET, recombinant enzyme. M18 aspartyl aminopeptidase (Plasmodium falciparum 3D7). H-Glu-NHMec fluorogenic cleavage. inhibition, % at 7.35 µM. hit rate 1.2% among 290,000;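 active = inhibition above the campaign mean inhibition over all tested compounds plus 3 SD, cut at about 28% in these data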;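 also: 0% = plate median of test compound wells and 100% = 2 mM ZnCl2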
Rtt109 Vps75 = inhibitors of C. albicans Rtt109/Vps75 HAT, primary screen, biochemical, ThioGlo CoA-SH fluorescence, plate reader. Histone acetyltransferase RTT109 (Candida albicans (strain SC5314 / ATCC MYA-2876)), …. purified Rtt109/Vps75, 4 h. inhibition, % at 34.9 µM. hit rate 0.16% among 330,000;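 active = inhibition of at least 50% in every replicate; inconclusive = best replicate reaches 50% inhibition but some replicates fall short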
ALR H2O2 inh = inhibitors of human ALR sulfhydryl oxidase, primary screen, biochemical, H2O2 detection, HRP-luminol luminescence, single point; FAD-linked sulfhydryl oxidase ALR (Homo sapiens), P55789; purified ALR, DTT oxidation; inhibition, % (concentration not given with the values); hit rate 3.8% among 290,000; AID 485317, 2010;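 active = mean replicate inhibition above about 79%, with every replicate also reaching it, limit read from the data; inconclusive = only one of the two criteria met; inactive = mean below limit and not every replicate reaching it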
Target sequence (P55789 whole entry, looked up): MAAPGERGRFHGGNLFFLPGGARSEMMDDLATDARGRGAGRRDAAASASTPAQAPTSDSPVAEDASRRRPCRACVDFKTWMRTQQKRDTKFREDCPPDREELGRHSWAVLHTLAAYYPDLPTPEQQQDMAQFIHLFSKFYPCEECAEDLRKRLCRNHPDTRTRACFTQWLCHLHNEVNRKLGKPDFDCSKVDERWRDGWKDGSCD
UCH37 inh = inhibitors of human UCH37 deubiquitinase, primary screen, biochemical, Ub-AMC cleavage, fluorescence; Ubiquitin carboxyl-terminal hydrolase isozyme L5 (Homo sapiens), Q9Y5K5; inhibition, % (test concentration not listed); hit rate 0.33% among 330,000; purified proteasome/UCH37;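 active = mean inhibition over replicate wells above about 20%, limit read from the data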;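 also: 0% = compound-free wells with enzyme and 100% = wells lacking proteasome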
Target sequence (Q9Y5K5 whole entry, looked up): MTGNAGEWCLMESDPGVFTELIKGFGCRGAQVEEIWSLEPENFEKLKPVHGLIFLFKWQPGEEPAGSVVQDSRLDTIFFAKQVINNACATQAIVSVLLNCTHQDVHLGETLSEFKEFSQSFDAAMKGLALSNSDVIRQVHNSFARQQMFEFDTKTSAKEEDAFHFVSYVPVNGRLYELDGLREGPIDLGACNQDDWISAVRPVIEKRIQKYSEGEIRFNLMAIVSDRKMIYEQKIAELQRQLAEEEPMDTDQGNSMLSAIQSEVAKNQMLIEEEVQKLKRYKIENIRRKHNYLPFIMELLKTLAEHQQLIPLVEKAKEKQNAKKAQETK
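Material: Human UCH37 enzyme supplied as purified proteasome complex | Schedule: 30 min preincubation with enzyme, 25 min cleavage at room temperature | Detection: AMC fluorescence 355/460 nm | Measure: % inhibition of Ub-AMC cleavage fluorescence | Controls: Wells without proteasome as full block, compound-free enzyme plus substrate as uninhibited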
HDAC3 inhib = HDAC3 deacetylase inhibitors, primary screen, biochemical, fluorescence, cell-free homogeneous; recombinant HDAC3, fluorogenic peptide/trypsin coupled; inhibition, % at 8.3 µM; hit rate 0.15% among 320,000; in the data active = inhibition above about 26%, passing the limit was not always enough; inconclusive = no clear call, values can overlap the other calls
Numbers without * were called inactive; ? = inconclusive; / = no result shown. This is a sample that favours compounds with a hit; in the whole collection about 4.6% have one here.

SMILES | FAS-TE inh | M18AAP inhibitor | Rtt109 Vps75 | ALR H2O2 inh | UCH37 inh | HDAC3 inhib
CCN(CC(=O)Nc1ccc(N2CCOCC2)cc1)C(=O)COc1ccccc1OC | -8.8 | 5.3 | / | 90.9* | / | -2.0
O=C(NC(=S)Nc1ccc([N+](=O)[O-])cc1)c1ccco1 | -4.2 | / | / | / | / | /
Cc1cc(=O)[nH]c(SCC(=O)Nc2ccc(S(=O)(=O)N3CCCCC3)cc2)n1 | -14.8 | 2.1 | 5.2 | 98.2* | 7.4 | -7.1
Cc1cc(Nc2ccccc2)n(-c2ccc(C(=O)O)cc2)n1 | -3.8 | -14.8 | 1.5 | 98.6* | 4.0 | -4.8
Cc1ccccc1C(=O)NNC(=S)NC(=O)c1cccs1 | -4.6 | 15.5 | 2.2 | 7.6 | 0.6 | 1.2
c1ccc2c(c1)nnn2CNc1nccs1 | -11.8 | 0.0 | -7.1 | 98.5* | 1.5 | 4.1
c1ccc(NN=C(Cc2ncc[nH]2)c2ccccc2)cc1 | / | / | / | / | 0.6 | /
O=C(Oc1ccc(/C=N/O)cc1)c1ccccc1 | -7.4 | -8.8 | -12.4 | 89.1* | / | 8.9
COc1cc(O)c(C(CCN2CCCC(C)C2)c2ccc(N(C)C)cc2)c(OC)c1 (centres undefined) | -11.3 | / | 3.4 | 98.5* | 3.9 | 6.6
CSc1ccc(NC(=O)NCCN2CCc3ccccc3C2)cc1 | -1.9 | 1.8 | 8.5 | 97.8* | 1.5 | -4.5
CC(=NNc1nccnc1Cl)c1c(F)c(F)c(F)c(F)c1F | / | / | / | / | 2.0 | /
COc1cc(C=NNC(=O)c2ccncc2)cc(OC)c1OC | / | / | / | / | 5.2 | /
Cc1ccc(N2C(=O)CSC2c2ccc3c(c2)OCO3)cc1 (centres undefined) | -1.9 | -0.6 | 3.2 | 99.4* | 4.6 | -1.0
CC1=C(C)C(=NOC(=O)c2cccc([N+](=O)[O-])c2)C=CC1=O | / | / | / | / | 2.5 | /
CC(=NOC(=O)Nc1ccc(Cl)cc1)c1ncc(C(F)(F)F)cc1N1CCOCC1 | / | / | / | / | -1.2 | /
Cc1ccccc1-n1c(SCC(=O)c2c(N)n(C)c(=O)n(C)c2=O)nnc1-c1cccnc1 | -1.7 | 2.0 | 1.9 | 0.0 | 2.9 | 3.8
CCOC1=C/C(=C/c2c(N)n3oc(C)cc3nc2=O)C=CC1=O | / | 5.0 | / | 90.7* | 9.6 | 9.1
O=C(COc1ccc2ccccc2c1)NN=Cc1ccccn1 | / | / | / | / | 4.7 | /
CCCN1C(=O)C2(C(C(=O)c3ccc(C)o3)=C(O)C(=O)N2CCCN2CCOCC2)c2ccccc21 (centres undefined) | -9.8 | -12.6 | 2.3 | -1.9 | 20.8* | 7.1
N#C/C(=C\c1c(Cl)cccc1Cl)c1nn(-c2ccccc2)c(-n2cccc2)c1C#N | 35.6 | 3.8 | 56.1* | 0.3 | 3.2 | 6.6
CCOc1ccc(/C=C\C(C)=NO)cc1 | / | / | / | / | 3.8 | /
CC(=NNC(=O)c1ccccc1C)c1ccc(NC(=O)c2cccs2)cc1 | / | / | / | / | -7.8 | /
O=C(NN=Cc1ccc2c(c1)OCO2)c1cccc(NC(=O)c2ccccc2Cl)c1 | / | / | / | / | -1.0 | /
CCC(CC)NC(=O)CON=Cc1ccccc1OC(F)F | / | / | / | / | 2.0 | /
Cc1ccc2cc(C=NNC(=O)c3ccccc3[N+](=O)[O-])c(Cl)nc2c1 | / | / | / | / | 3.9 | /
SMILES | FAS-TE inh | M18AAP inhibitor | Rtt109 Vps75 | ALR H2O2 inh | UCH37 inh | HDAC3 inhib
O=C(NN=Cc1ccccc1[N+](=O)[O-])c1ccc2nc[nH]c2c1 | / | / | / | / | 5.8 | /
CCOC(=O)[C@H]1[C@H]2COc3ccc(Br)cc3[C@@H]2N2C(=O)c3ccc(C)cc3NC(=O)[C@@]12C | 23.2 | / | 5.7 | / | 4.0 | 2.8
C/C(=C\c1ccc(N)cc1)c1nc2ccccc2[nH]1 | -0.9 | -7.7 | 1.3 | 98.9* | -2.7 | 7.8
C=CCNC(=O)CC(=O)NN=Cc1cccc(Br)c1 | / | / | / | / | 3.0 | /
O=[N+]([O-])c1ccc(NN=Cc2c[nH]c3ccccc23)c(S(=O)(=O)Nc2ccc(Cl)cc2)c1 | / | / | / | / | 13.2 | /
Cc1cc(=O)[nH]c(SCC(=O)Nc2nc3ccccc3s2)n1 | -8.8 | -3.3 | -1.5 | 99.3* | 11.8 | 11.6
CC(=NC1CCCC1)c1c(C)[nH]n(-c2nc3ccccc3s2)c1=O | 4.6 | 2.2 | 6.3 | 93.0* | -1.9 | 14.6
O=C(CSc1nc(O)cc(=O)[nH]1)N1CCCc2ccccc21 | -7.8 | 3.5 | 19.8 | 98.8* | 5.9 | 1.9
CCCCNC(=O)CSc1nc(O)cc(=O)n1C1CCCC1 | -0.5 | 3.0 | -13.8 | / | 2.5 | 4.8
CCOC(=O)NN=Cc1cn(Cc2ccccc2Cl)c2ccccc12 | / | / | / | / | 5.7 | /
CCCc1c(C(=O)NN=Cc2ccccc2C(F)(F)F)nnn1-c1nonc1N | / | / | / | / | 5.7 | /
O=c1c(Cl)c(NN=Cc2ccc(Cl)cc2)cnn1-c1ccccc1 | / | / | / | / | -52.8 | /
Cc1ccc(C=NNC(=O)c2cc(C)oc2C)o1 | / | / | / | / | -2.1 | /
Cc1cc(NC(=O)CSc2nncc(=O)n2N)no1 | -0.7 | 26.3 | -2.4 | 48.5 | 2.9 | 3.1
CCOC(=O)CC(C(C)=NO)c1ccccc1 (centres undefined) | / | / | / | / | -1.7 | /
CCOC(=O)N1CCN(C(=O)c2cccc(-n3c(=S)[nH]c4cc(Cl)ccc4c3=O)c2)CC1 | -7.5 | -3.1 | 6.1 | 79.2* | 6.5 | 2.4
CCOc1cc(CNc2ncc(-c3ccc(OC)cc3)n2C)ccc1O | -6.1 | 20.6 | 8.8 | 78.1* | 1.9 | 1.8
CN(C)C=NC(=S)Nc1ccc(Cl)c(Cl)c1 | / | / | / | / | 2.4 | /
CC(CC1CC(COCC(C)C)OC1=O)=NNc1nc(-c2ccccc2)cs1 (centres undefined) | / | / | / | / | 2.6 | /
Cc1occc1C(=O)NN=Cc1ccc2c(c1)OCO2 | / | / | / | / | 4.5 | /
CC(C(=O)NC1C=CS(=O)(=O)C1)N1C(=O)/C(=C\c2ccccc2)SC1=S (centres undefined) | -0.4 | 22.7 | ? | 99.2* | 5.6 | -1.3
COC(=O)[C@H](Cc1ccccc1)NC(=O)N1CCCCC1 | -2.2 | 5.4 | -2.6 | -28.6 | 4.6 | -1.6
COc1ccccc1OCC(=O)Nc1ccc(N2CCOCC2)cc1N1CCOCC1 | -0.6 | / | 5.3 | 6.5 | 1.5 | 1.3
Cc1occc1C(=O)N/N=C/c1ccc(N(C)C)cc1 | 1.5 | -6.5 | / | 93.7* | / | -2.2
O=C(Nc1ccccc1C(=O)O)c1cccc(S(=O)(=O)Nc2ccc(Br)cc2)c1 | 17.4 | -3.7 | 4.7 | 98.7* | -0.9 | 2.8
CC(=NNC(=O)CSc1nc2ccccc2n1C)c1ccncc1 | / | / | / | / | 5.1 | /
Cc1nnc(SCC(=O)Nc2ccc(Br)cn2)[nH]c1=O | -7.3 | -0.7 | -0.8 | 98.9* | 3.1 | 11.9
